Results taken from PMC3932958 (Journal of medicinal chemistry, 2013).

Experiments:
[1] = system: GCPII; details: read-out: IC50 (GCPII); cited from earlier work
[2] = system: rat chronic constriction injury model of neuropathic pain; details: cited from earlier work
[3] = healthy subjects; cited from earlier work
[4] = Preliminary in vivo pharmacokinetics in rats; details: rat, oral 10 mg/kg, time points 0.25, 0.5, 1, 3 h
[5] = Chemical stability in simulated gastric fluid; assay type: physicochemical; details: simulated gastric fluid pH 1.2, 37 °C, up to 48 h
Summary of the method: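 Test compound added to simulated gastric fluid (pH 1.2) and incubated at 37 °C. Samples taken at 30 min, 1, 4 and 48 h. Remaining thiolactone and hydrolysed parent quantified by HPLC: C18 column, water/acetonitrile gradient with 0.1% formic acid, UV detection at 220 nm.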

[6] = Metabolic stability in rat liver microsomes; assay type: in vitro ADME; details: over 1.5 h (data not shown)
Summary of the method: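 Test compound at 10 μM incubated with rat liver microsomes (0.5 mg/mL) in 100 mM potassium phosphate, pH 7.4, in triplicate. Aliquots at 0, 30, 60 and 90 min were quenched with 2 volumes of ice-cold acetonitrile containing losartan as internal standard. Appearance of the parent thiol and loss of compound were followed by LC/MS/MS (C18, negative-ion ESI, MRM of [M − H]−).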

**Q.** Which IC50 [1] does the source give for `O=C(O)CCC(CCCS)C(=O)O` (stereo not drawn) [Compound 1, 2-(3-mercaptopropyl)pentanedioic acid] here?
**A.** 90 nM

**Q.** And the “Efficacy in preclinical animal models by oral administration” value ([2]; variety of preclinical animal models, oral)?
**A.** showed efficacy

**Q.** Which results are given for `O=C(O)c1cccc(-c2cccc(CCS)c2C(=O)O)c1` [Compound 2, 3-(2-mercaptoethyl)-biphenyl-2,3’-dicarboxylic acid]?
**A.** IC50 [1]: 2 nM; Potency in a preclinical model of neuropathic pain following oral administration ([2]; oral administration): significantly improved potency over 1

**Q.** Which “Plasma exposure to parent 4 after oral administration of prodrug” value [3] does the source give for `CC(=O)S[C@@H](Cc1ccccc1)C(=O)N[C@H]1Cc2ccccc2[C@H]2CCC[C@@H](C(=O)O)N2C1=O` [Compound 3] here?
**A.** substantial plasma exposure to 4

**Q.** For `O=C(O)CCC1CCCSC1=O` (stereo not drawn) [Compound 5, 3-(2-Oxotetrahydro-2H-thiopyran-3-yl)propanoic acid], which “Time of highest plasma level of compound 1” value [4] is on record?
**A.** highest at the earliest time point

**Q.** And the “Release of parent compound / stability in simulated gastric fluid” value [5]?
**A.** completely stable

**Q.** Which results are given for `O=C(O)c1cccc(-c2cccc3c2C(=O)SCC3)c1` [Compound 6, 3-(1-Oxoisothiochroman-8-yl)benzoic acid]?
**A.** Release of parent compound / stability in simulated gastric fluid [5]: completely stable; Stability in rat liver microsomes [6]: completely stable
